Paper PMC7363052 (Journal of hepatology, 2020)

Legend:
[1] = target: T1, integrin αvβ3 (Mus musculus, UniProt O54890+P43406); format: binding; conditions: frozen fibrotic liver sections, severe CCl4 and BDL models, immunofluorescence
T1 sequence (P43406 31-885 limits assumed): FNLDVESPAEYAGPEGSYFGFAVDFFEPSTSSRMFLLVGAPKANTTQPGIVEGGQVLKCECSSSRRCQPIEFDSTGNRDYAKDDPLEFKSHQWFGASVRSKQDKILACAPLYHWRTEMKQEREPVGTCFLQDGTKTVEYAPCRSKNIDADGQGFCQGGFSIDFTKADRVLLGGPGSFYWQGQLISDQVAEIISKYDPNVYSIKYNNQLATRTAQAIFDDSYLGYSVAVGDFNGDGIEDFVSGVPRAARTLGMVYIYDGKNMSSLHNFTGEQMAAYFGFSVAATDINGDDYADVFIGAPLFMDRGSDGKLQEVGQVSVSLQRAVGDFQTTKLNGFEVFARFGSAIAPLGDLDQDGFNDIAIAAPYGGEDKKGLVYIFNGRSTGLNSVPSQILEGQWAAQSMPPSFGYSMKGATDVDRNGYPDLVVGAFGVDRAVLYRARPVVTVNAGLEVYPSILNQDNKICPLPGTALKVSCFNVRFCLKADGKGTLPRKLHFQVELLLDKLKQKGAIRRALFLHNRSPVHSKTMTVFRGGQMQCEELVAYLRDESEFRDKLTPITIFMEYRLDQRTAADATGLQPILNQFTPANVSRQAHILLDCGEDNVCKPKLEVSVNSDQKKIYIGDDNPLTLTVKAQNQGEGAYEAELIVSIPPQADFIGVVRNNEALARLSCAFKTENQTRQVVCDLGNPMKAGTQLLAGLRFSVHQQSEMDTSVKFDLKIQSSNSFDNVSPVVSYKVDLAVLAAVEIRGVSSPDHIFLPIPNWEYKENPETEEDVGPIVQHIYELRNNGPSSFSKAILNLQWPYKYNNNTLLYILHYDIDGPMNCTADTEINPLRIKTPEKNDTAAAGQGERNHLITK
T1 sequence (P43406 887-1044 partner limits assumed): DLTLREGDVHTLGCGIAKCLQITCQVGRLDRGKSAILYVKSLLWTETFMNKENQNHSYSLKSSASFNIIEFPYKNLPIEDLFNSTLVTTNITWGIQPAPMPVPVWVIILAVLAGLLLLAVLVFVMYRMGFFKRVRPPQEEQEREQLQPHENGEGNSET
T1 sequence (O54890 26-787): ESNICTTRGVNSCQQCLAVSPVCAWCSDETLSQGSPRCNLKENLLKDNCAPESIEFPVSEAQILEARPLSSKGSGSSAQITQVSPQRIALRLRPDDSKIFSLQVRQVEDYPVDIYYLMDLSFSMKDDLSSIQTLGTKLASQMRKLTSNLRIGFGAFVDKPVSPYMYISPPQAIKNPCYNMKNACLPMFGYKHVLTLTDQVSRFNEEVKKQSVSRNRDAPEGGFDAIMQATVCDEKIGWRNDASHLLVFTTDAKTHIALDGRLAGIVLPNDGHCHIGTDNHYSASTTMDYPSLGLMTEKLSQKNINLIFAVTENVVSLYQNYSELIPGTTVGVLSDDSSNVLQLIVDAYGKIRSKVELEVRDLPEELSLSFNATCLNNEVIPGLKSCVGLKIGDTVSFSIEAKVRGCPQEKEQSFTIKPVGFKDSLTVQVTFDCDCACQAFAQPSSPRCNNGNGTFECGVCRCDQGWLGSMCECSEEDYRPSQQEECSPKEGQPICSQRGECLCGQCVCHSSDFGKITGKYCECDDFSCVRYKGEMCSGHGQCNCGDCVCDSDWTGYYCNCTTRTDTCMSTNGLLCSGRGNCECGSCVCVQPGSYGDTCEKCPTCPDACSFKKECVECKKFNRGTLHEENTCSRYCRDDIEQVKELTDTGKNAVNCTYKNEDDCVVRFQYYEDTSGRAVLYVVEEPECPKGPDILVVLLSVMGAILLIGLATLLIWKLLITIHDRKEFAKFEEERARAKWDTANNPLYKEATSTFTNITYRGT
How it was run: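 Liver fibrosis was induced in 10-week-old male CD1 mice with CCl4, 0.2 mL/kg as 1:5 CCl4:olive oil, i.p. twice weekly for up to 12 weeks. Other mice had the common bile duct transected via midline laparotomy and were killed after 3 weeks. Frozen liver sections were co-stained with a FITC-labelled dimeric RGD peptide probe and α-SMA and CD68 antibodies to assess co-localization.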

[2] = target: integrin αvβ3 (Homo sapiens, UniProt P05106+P06756); format: binding; conditions: advanced fibrosis human liver frozen sections, immunofluorescence
Chain of integrin αvβ3 (Homo sapiens, UniProt P05106+P06756) (P06756 31-889 limits assumed): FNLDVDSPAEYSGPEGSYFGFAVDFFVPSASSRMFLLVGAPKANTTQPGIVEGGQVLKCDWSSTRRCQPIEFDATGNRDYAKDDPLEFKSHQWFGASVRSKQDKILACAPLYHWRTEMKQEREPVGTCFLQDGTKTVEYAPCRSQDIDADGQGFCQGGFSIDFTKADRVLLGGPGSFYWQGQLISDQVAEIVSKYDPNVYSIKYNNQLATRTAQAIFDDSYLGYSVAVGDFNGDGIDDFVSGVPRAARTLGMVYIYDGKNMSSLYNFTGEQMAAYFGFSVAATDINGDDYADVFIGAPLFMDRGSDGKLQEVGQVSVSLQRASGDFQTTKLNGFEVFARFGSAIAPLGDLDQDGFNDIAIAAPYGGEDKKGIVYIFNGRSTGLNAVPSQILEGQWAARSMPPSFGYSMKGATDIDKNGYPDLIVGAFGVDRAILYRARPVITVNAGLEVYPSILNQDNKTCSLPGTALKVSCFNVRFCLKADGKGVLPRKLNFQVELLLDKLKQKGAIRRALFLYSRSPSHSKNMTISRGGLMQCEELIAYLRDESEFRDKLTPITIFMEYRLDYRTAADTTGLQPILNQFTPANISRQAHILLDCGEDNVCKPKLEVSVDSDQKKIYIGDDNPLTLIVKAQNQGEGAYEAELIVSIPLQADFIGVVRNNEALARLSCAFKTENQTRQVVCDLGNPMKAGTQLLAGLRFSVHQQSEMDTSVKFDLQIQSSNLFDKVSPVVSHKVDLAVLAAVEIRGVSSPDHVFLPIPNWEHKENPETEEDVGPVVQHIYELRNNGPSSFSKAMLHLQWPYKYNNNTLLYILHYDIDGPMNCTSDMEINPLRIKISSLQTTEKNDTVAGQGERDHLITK
Chain of integrin αvβ3 (Homo sapiens, UniProt P05106+P06756) (P06756 891-1048 partner limits assumed): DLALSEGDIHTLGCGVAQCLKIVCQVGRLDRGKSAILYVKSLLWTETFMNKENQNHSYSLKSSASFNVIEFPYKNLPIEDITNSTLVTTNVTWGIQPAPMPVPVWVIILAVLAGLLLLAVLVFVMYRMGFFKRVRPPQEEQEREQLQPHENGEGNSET
Chain of integrin αvβ3 (Homo sapiens, UniProt P05106+P06756) (P05106 27-788): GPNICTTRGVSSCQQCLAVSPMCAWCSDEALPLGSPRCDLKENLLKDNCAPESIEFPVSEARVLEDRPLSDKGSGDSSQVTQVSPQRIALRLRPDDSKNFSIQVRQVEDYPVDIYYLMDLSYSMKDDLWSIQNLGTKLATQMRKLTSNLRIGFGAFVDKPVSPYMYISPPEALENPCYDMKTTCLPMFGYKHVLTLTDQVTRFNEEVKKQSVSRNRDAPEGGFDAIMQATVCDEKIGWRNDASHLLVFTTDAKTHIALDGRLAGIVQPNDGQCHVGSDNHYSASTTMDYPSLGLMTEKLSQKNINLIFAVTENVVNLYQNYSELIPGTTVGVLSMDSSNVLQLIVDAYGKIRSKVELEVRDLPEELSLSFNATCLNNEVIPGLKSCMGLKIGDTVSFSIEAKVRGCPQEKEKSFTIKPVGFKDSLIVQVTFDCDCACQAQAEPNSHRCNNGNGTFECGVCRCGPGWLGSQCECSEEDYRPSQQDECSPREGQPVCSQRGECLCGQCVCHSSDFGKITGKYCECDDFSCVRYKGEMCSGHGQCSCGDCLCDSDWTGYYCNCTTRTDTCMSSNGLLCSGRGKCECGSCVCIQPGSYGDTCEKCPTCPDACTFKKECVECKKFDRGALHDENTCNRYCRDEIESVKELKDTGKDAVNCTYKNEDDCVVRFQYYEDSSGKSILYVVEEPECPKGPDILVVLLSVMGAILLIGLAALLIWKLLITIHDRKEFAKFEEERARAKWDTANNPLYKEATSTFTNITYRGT
How it was run: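 Snap-frozen liver sections came from patients with staged fibrosis (F1–F3, n=3 each) and from normal livers. Advanced-fibrosis sections were stained with a FITC-labelled PEG4-linked dimeric cyclic RGD peptide probe (green), plus CD68 or α-SMA (red). Co-localization was read by fluorescence microscopy at original magnification 100X.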

[3] = Serum ALT and AST in CCl4-treated mice; format: in vivo, mouse; conditions: CCl4 0.2 mL/kg i.p. twice per week, 6 weeks (mild), mean ± SEM
[4] = tested on: TGF-β1; assay: Hepatic TGF-β1 mRNA by RT-PCR in CCl4-treated mice; format: in vivo, mouse; conditions: compared to control
How it was run: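 Male CD1 mice, 10 weeks old, given CCl4 at 0.2 mL/kg (1:5 in olive oil) i.p. twice weekly; controls received olive oil only. Hepatic TGF-β1 mRNA was measured by RT-PCR and expressed as relative mRNA level by the ΔΔCT method. Values are mean ± SEM, n = 3–6, compared by one-way ANOVA with Tukey's post hoc test.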

Row | Compound | co-localization with CD68 [1] | co-localization with α-SMA [1] | co-localization with CD68 [2] | co-localization with α-SMA [2] | serum ALT ([3]; sham 20.66±1.383) | serum AST ([3]; sham 76.24±6.128) | hepatic TGF-β1 mRNA level increase ([4]; 6 weeks of CCl4 treatment) | hepatic TGF-β1 mRNA level increase ([4]; 12 weeks of CCl4 treatment)
1 | FITC-E(PEG4-RGDfK)2 [FITC-RGD2] | little co-localization | high co-localization | low co-localization | high co-localization | – | – | – | –
2 | ClC(Cl)(Cl)Cl [CCl4, carbon-tetrachloride] | – | – | – | – | 96.22±18.5 | 125.7±9.82 | 2 fold | 8 fold
